Source: PubChem (several laboratories)
In the library only some 3.4% were active in any assay of this set; here they are far more common.
LANA-H2A inh: blockers of LANA interaction with H2A/H2B – biochemical, FP readout, HTS, primary screen. Protein LANA1 (Human herpesvirus 8 type P (isolate GK18)), Q9QR71. cell-free LANA-H2A/H2B peptide, fluorescence polarization. inhibition, % (test concentration not listed). 320,000 compounds, 0.6% hits. AID 2629, 2010; in the data active = inhibition mostly above about 10%, no sharp cut-off; inactive = mostly below about 6.7%
Target sequence (Q9QR71 whole entry, looked up): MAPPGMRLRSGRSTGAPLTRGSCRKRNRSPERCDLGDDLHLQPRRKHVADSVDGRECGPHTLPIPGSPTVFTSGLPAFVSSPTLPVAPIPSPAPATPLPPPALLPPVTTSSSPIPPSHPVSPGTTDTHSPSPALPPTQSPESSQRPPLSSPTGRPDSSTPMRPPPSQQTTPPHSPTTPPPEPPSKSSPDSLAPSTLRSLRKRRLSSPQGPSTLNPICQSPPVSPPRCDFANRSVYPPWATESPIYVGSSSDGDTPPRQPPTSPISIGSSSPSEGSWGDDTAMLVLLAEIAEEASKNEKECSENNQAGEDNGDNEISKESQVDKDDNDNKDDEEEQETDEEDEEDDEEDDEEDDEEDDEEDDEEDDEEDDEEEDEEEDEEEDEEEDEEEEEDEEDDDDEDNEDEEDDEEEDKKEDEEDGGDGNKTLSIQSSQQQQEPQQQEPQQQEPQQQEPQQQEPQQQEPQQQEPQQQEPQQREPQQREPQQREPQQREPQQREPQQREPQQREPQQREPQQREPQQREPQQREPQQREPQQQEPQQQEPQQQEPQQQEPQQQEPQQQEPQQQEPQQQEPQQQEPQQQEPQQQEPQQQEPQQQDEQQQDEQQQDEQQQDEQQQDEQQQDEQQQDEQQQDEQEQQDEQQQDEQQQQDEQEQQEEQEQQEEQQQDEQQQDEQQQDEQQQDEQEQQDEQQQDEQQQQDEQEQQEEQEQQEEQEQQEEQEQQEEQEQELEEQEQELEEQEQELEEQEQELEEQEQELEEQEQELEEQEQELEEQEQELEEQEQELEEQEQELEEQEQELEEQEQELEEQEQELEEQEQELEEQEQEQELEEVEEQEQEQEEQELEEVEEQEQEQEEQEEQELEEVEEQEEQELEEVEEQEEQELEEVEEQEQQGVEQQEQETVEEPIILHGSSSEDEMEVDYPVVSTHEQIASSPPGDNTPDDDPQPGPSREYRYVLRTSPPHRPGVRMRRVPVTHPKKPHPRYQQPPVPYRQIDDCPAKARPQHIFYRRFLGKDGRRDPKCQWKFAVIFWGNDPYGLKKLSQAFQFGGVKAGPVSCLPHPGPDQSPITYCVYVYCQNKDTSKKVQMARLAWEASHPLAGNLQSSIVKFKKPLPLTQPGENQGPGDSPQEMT
TAAR1 antagonist: human TAAR1 antagonists, primary screen, Fluo-8 calcium fluorescence, CHO RD-HGA16 cells. inhibition, % at 3 µM. AID 624466, 2012. antagonist. 360,000 compounds, 1.5% hits;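 active = inhibition above a per-plate cutoff, the mean inhibition of test compounds on that plate plus 3 SD, cut at about 49% in these data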;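 note: 0% = DMSO plus EC80 beta-PEA response and 100% = DMSO alone without agonist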
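Test system – hTAAR1-expressing CHO RD-HGA16 cells, Gα16-coupled · Also added – β-PEA at EC80 concentration, post-compound challenge · Compound – 3 µM, single point · Incubation – dye loading 75 min at 37 °C, then 30 min room temperature · Measured by – Fluo-8 intracellular calcium dye fluorescence, real-time kinetic reads · Benchmarks – vehicle and agonist controls · Replicates – singlicate, one well per test compound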
GPR7 antag: GPR7 receptor antagonists, primary screen, cell-based, fluorescence, single concentration. Neuropeptides B/W receptor type 1 (Homo sapiens), P48145. GPR7-expressing cells, fluorescence antagonist assay. inhibition, % at 4.4 µM. 290,000 compounds, 1.1% hits. AID 1861, 2009; in the data active = inhibition above about 16%, passing the limit was not always enough;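 note: cells stimulated with the agonist NPW; 0% = agonist with vehicle and 100% = vehicle without agonist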
TAAR1 ag: human TAAR1 agonists, primary screen, Fluo-8 calcium fluorescence, CHO RD-HGA16 cells. vehicle wells 0%, saturating PEA agonist 100%. activation, % at 3 µM. 360,000 compounds, 0.99% hits;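 active = activation above the mean activation of all test compounds in the run plus 3 SD, cut at about 38% in these data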
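Test system: RD-HGA16 (CHO) cells co-expressing Gα16 and hTAAR1 | Doses: Single dose, 3 µM | Schedule: 17-24 h seeding, 75 min 37 °C dye, 30 min RT | Evaluation: % activation from peak over basal fluorescence ratio, DMSO-to-PEA scaled | Technique: Kinetic Fluo-8 calcium fluorescence | Benchmarks: Low control DMSO, high control PEA (EC100)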
zfTRPN1 agonist: zebrafish TRPN1 channel agonists, primary screen, cell-based, HEK293, calcium fluorescence; activation, % at 3 µM; 220,000 compounds, 0.18% hits; HEK293 zebrafish TRPN1-YFP, Fluo-8 calcium fluorescence; 100% = response to 87 µM carbachol;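 active = activation above its plate's cutoff, the mean activation of test wells on that plate plus 3 SD, cut at about 19% in these data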;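 note: 0% = DMSO alone and 100% = 87 µM carbachol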
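Assay system: Zebrafish TRPN1-YFP in HEK293 cells | Incubation: Dye loading 1 h at 37 °C, then 30 min room temperature | Measured by: Kinetic Fluo-8 fluorescence, ex 470-495, em 515-575 nm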
TRPML3 agonist: human TRPML3 channel agonists, primary screen, cell-based, HEK293 TRPML3-YFP, Fluo-8 calcium fluorescence, 3 µM. activation, % at 3 µM. Mucolipin-3 (Homo sapiens), Q8TDD5. 220,000 compounds, 0.29% hits. 100% = the carbachol control signal. AID 1448, 2008;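 active = activation above its plate's cutoff, the mean activation of the plate's test wells plus 3 SD, cut at about 12% in these data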;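 note: 0% = DMSO only wells and 100% = carbachol wells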
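Test system: TRPML3-YFP stable HEK293 cells. Doses: single point at 3 µM. Incubation: dye loading 1 h 37 °C then 30 min ambient, 125 s read. Signal: Fluo-8 calcium dye fluorescence, ex 470-495, em 515-575 nm. Measure: percent activation from peak-to-basal fluorescence ratio, scaled between DMSO and carbachol.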
GPR7 antag cf: GPR7 receptor antagonists, confirmation, cell-based, fluorescence, single concentration. shares compounds with GPR7 antag. GPR7-expressing cells, calcium fluorescence antagonist mode. inhibition, % at 4.4 µM. 2,400 compounds, 52% hits. AID 1952, 2009; in the data active = inhibition above about 24%;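 note: stimulated with the GPR7 agonist NPW; 0% = agonist plus vehicle and 100% = vehicle alone without agonist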
MCHR1 antag: MCHR1 antagonists in cells, counter-screen for GPR7 antagonist project, cell-based, fluorescence, human; shares compounds with GPR7 antag; MCHR1-expressing cells, fluorescence antagonist assay; inhibition, % at 4.4 µM; 2,400 compounds, 62% hits; in the data active = inhibition above about 22%;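 note: 0% = vehicle with agonist and 100% = vehicle without agonist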
The depositor's hits bear a star; · = not tested or not shown.

SMILES	LANA-H2A inh	TAAR1 antagonist	GPR7 antag	TAAR1 ag	zfTRPN1 agonist	TRPML3 agonist	GPR7 antag cf	MCHR1 antag
Cc1ccc(SC(c2ccc(C)cc2)C(Cn2cncn2)C(=O)c2ccccc2)cc1 (stereo not given)	6.8	33.9	26.2*	19.2	-0.6	-0.4	3.1	3.2
Cc1cccc(N2CC(C(=O)OCC(=O)c3ccc(OC(=O)c4cccs4)cc3)CC2=O)c1C (stereo not given)	2.4	47.7	30.2*	9.4	0.9	-0.3	18.1	57.8*
C=CCN=C1NC(c2ccccc2)C(C(=O)OC)=C(C)N1C (stereo not given)	·	-12.2	·	2.2	·	·	·	·
CS(=O)(=O)N(CC(O)Cn1c2ccccc2c2ccccc21)c1ccccc1 (stereo not given)	-3.2	38.8	28.2*	15.7	1.2	1.3	35.4*	33.7*
CCC(=O)NCCSc1c[nH]c2ccccc12	2.7	-0.4	-6.7	5.1	0.9	0.4	·	·
COC(=O)N(NC(=O)C(O)(c1ccccc1)c1ccccc1)c1ccccc1	4.0	-16.6	26.0*	9.7	-1.0	-0.4	16.7	26.6*
COc1ccccc1CNCCS(=O)(=O)NCc1ccccc1	·	-6.6	·	0.2	·	·	·	·
CCCNC(=O)C1(C)CCN(C(=O)c2c(Cl)cccc2Cl)C1 (stereo not given)	·	-9.4	·	0.9	·	·	·	·
O=C(NCCC1=CCCCC1)c1ccc(Cl)c(S(=O)(=O)N2CCCCC2)c1	-3.5	13.2	49.6*	10.4	·	·	44.0*	50.2*
O=C(/C=C/c1ccccc1Cl)Nc1cccc(S(=O)(=O)NC2=NCCCCC2)c1	-1.5	-1.1	6.2	4.6	1.1	0.4	·	·
CCc1nc2ccc(C(=O)NCCC(C)C)cn2c1N(CCN(C)C)CC1CC1	·	-14.7	·	-0.1	·	·	·	·
CS(=O)(=O)c1ccc(C(=O)OCc2nnc(-c3ccc(Cl)cc3)o2)cc1[N+](=O)[O-]	-6.5	·	35.2*	·	1.2	0.2	87.7*	77.9*
CC(NC(=S)NC1CCCCC1)c1ccc(C(C)(C)C)cc1 (stereo not given)	7.2	5.2	25.1*	15.6	·	·	39.9*	60.7*
Cc1ccccc1NC(=O)c1cccc(C(=O)Nc2ccccc2C)n1	-0.9	20.0	32.6*	3.5	·	·	11.5	36.7*
Cc1cc(NC(=O)CSCC(=O)Nc2nc3ccccc3s2)no1	-0.6	-4.6	·	10.5	·	·	·	·
COc1ccc(C(=O)c2ccccc2)c(O)c1	0.2	18.0	-17.5	2.1	-1.1	-0.2	·	·
CN1CCN(C(=S)c2cn(CCOc3ccccc3)c3ccccc23)CC1	-2.8	-5.7	27.2*	4.5	2.7	3.6	20.1	10.6
COc1ccc(C(CNC(=O)c2ccc(S(=O)(=O)Nc3ccc(F)cc3)cc2)N(C)C)cc1 (stereo not given)	2.0	16.8	54.3*	45.1*	·	·	50.8*	49.0*
CC(C)C[C@H]1COc2cccc(NCCO)c2S(=O)(=O)N1	·	-5.3	·	1.9	·	·	·	·
COC(=O)[C@]12C[C@H](CC(=O)NCc3ccccc3)C(=O)N(Cc3ccccc3)C1=C[C@H](C1CCCC1)O[C@@H]2C	·	-12.3	·	-1.2	·	·	·	·
O=c1[nH]cc(NCc2ccccc2)c(=O)[nH]1	·	-4.9	·	7.6	·	·	·	·
Cc1ccc2nc(-c3ccco3)c(Cc3ccccc3C(F)(F)F)n2c1	·	-27.2	·	2.5	·	·	·	·
Cc1cccc(N(CC(=O)NCCSc2ccccn2)S(=O)(=O)c2ccccc2)c1	-2.1	36.1	-6.9	8.7	-0.5	-0.6	·	·
COC(=O)c1ccc(NC(=O)c2cc(-c3ccccn3)nc3ccccc23)cc1	0.6	-23.5	-4.4	1.3	1.9	0.5	·	·
COc1ccc(/C=N/NC(=O)CC(=O)NCc2cccnc2)cc1[N+](=O)[O-]	-4.2	-13.8	3.8	0.9	·	·	·	·
SMILES	LANA-H2A inh	TAAR1 antagonist	GPR7 antag	TAAR1 ag	zfTRPN1 agonist	TRPML3 agonist	GPR7 antag cf	MCHR1 antag
Cc1ccc(Cl)cc1N1CCN(C(=O)C2CCN(S(=O)(=O)c3cccnc3)CC2)CC1	4.3	23.1	3.0	12.7	1.8	0.3	·	·
COc1cccc(OCC(O)CN2CCC(CN3C(=O)c4cccc5cccc(c45)C3=O)CC2)c1 (stereo not given)	-5.3	-1.7	-11.0	4.4	0.9	0.9	·	·
Cc1cc(C)c(S(=O)(=O)N(C)CC(=O)NCc2ccncc2)c(C)c1	-4.0	-1.2	27.0*	1.6	-1.2	0.2	4.7	-0.3
Cc1ccc(-c2ocnc2C(=O)N2CCN(C(=O)c3cccs3)CC2)cc1	2.6	-19.7	28.2*	0.7	·	·	20.8	6.9
COc1ccccc1CNC(=O)C(=O)NCC1CCCN1S(=O)(=O)c1cccs1 (stereo not given)	-14.1	22.6	·	5.8	·	·	·	·
O=[N+]([O-])c1ccc(Oc2ccc(OCc3ccccc3)cc2)nc1	0.1	21.3	61.4*	4.0	·	·	39.9*	60.9*
N#CC(C#N)=C1C=C2C=C(N3CCCCCC3)CCC2CC1 (stereo not given)	·	104.4*	71.7*	956.7*	890.7*	365.7*	96.7*	109.8*
C[C@H]1CN(S(=O)(=O)C(C)(C)C)[C@@H](CCO)/C1=C\c1ccccc1	·	-10.6	·	0.6	·	·	·	·
O=C(N=Nc1c(O)[nH]c2ccccc12)c1cc(-c2cccs2)[nH]n1	6.3	32.2	29.3*	6.2	0.0	0.1	-5.9	29.2*
Cc1ccc(NC(=O)C2CCN(S(=O)(=O)c3ccc4c(c3)C(C)(C)C(=O)N4C)CC2)c(C)c1	-1.9	2.4	29.8*	3.1	·	·	-0.8	4.2
COc1cccc(-c2nnc(SCC(=O)NCc3ccc4c(c3)OCO4)n2Cc2ccco2)c1	-0.4	1.6	24.9*	6.6	-3.5	-1.1	16.4	7.0
O=[N+]([O-])c1ccc(C(O)C[n+]2ccccc2)cc1 (stereo not given)	2.5	·	-5.1	·	·	·	·	·
CCOC(COC(=O)c1ccccc1C(=O)O)c1ccccc1 (stereo not given)	·	-6.7	·	0.5	·	·	·	·
COC(=O)C1=C(C)N(C)C(=NCC2CC2)NC1c1cccc(C(F)(F)F)c1 (stereo not given)	·	6.3	·	3.4	·	·	·	·
